Measurements as given in ChEMBL document CHEMBL1144667 (2008).
Calls of active or inactive are those of the source. Residues, ends and D or L forms follow the SMILES beside them.

Columns and labels:
[1] = target: Neurotensin receptor type 1 (Rattus norvegicus) (UniProt P20789); test: Binding affinity at rat NTS1 receptor
Mus musculus [2] = test: Decrease in body temperature in Swiss albino mouse at 3 ug, icv after 90 mins; assay type: functional, organism-based
Outline: (§1)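 icv doses 30 ng–3 µg (10 µL/mouse) in male Swiss albino CD1 mice; body temperature followed over 240 min. Mean body temperature over 4 h = AUC of time–response curve per mouse ÷ 240 min; ED35 = dose giving 35 °C mean over 4 h. 8 mice/group, mean ± SEM vs saline.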

Mus musculus [3] = test: Antinociceptive effect in Swiss albino mouse assessed as reduction in paw licking latency between 300 ng to 3 ug, icv by hot plate test; assay type: functional, organism-based
Outline: (§2)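 Hot plate at 55 ± 0.5 °C, male Swiss albino CD1 mice confined by plastic cylinder, tested 20 min after icv injection (10 µL/mouse; Haley–McCormick method); paw licking and jump latencies recorded, 240 s cutoff, each mouse tested once. Levocabastine 1350 pmol icv alone or co-given with 300 ng agonist. 6–9 mice/group, mean ± SEM vs saline.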

Mus musculus [4] = test: Decrease in body temperature in sc dosed Swiss albino mouse; assay type: functional, organism-based
Outline: (§3)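 Male Swiss albino CD1 mice injected s.c. (10 mL/kg); body temperature followed over time to beyond 3 h; 8–10 mice/group, mean ± SEM vs saline; two-way repeated-measures ANOVA.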

Mus musculus [5] = test: Decrease in body temperature in Swiss albino mouse at 1 mg/kg, iv; assay type: functional, organism-based; set-up: dose 1 mg/kg; settings: TDE = time-dependent effect
Outline: (§4)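 Body temperature tracked over time after i.v. injection (10 mL/kg) in male Swiss albino CD1 mice (20–22 g); 6–8 mice/group, mean ± SEM vs saline; two-way repeated-measures ANOVA.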

Mus musculus [6] = test: Decrease in body temperature in iv dosed Swiss albino mouse; assay type: functional, organism-based; outline: as §4
Mus musculus [7] = test: Decrease in body temperature in Swiss albino mouse at 100 ng, icv after 30 mins; assay type: functional, organism-based; outline: as §1
Mus musculus [8] = test: Antinociceptive effect in icv dosed Swiss albino mouse assessed as reduction in acetic acid-induced writhing responses at 1 mg/kg, sc to 10 mg/kg, sc; assay type: functional, organism-based; settings: in the assay text read “Swiss albino mouse” for “icv dosed Swiss albino mouse”
Outline: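 Writhing in male Swiss albino CD1 mice: s.c. dosing 1–10 mg/kg (10 mL/kg) 15 min before i.p. 0.5% acetic acid; stretches counted over 5 min starting 5 min after acid. 6–8 mice/group, mean ± SEM vs saline.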

Mus musculus [9] = test: Antinociceptive effect in Swiss albino mouse assessed as reduction in acetic acid-induced writhing responses at 30 mg/kg, po
Mus musculus [10] = test: Analgesic activity in iv dosed Swiss Albino mouse assessed as inhibition of acetic acid-induced writhing responses; assay type: functional, organism-based
Outline: (§5)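 Male Swiss albino CD1 mice (20–22 g); i.v. dosing 10 mL/kg, 15 min before i.p. 0.5% acetic acid; mice placed singly in large beakers, stretches counted over 5 min starting 5 min after acid. Dose–response plus time course at 0.3 mg/kg; 8–18 mice/group, mean ± SEM vs saline.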

Mus musculus [11] = test: Decrease in body temperature in Swiss albino mouse at 3 mg/kg, iv; assay type: functional, organism-based; set-up: dose 3 mg/kg; settings: TDE = time-dependent effect; outline: as §4
Mus musculus [12] = test: Antinociceptive effect in Swiss albino mouse assessed as reduction in jump latency between 300 ng to 3 ug, icv by hot plate test; assay type: functional, organism-based; outline: as §2
Mus musculus [13] = test: Antinociceptive effect in Swiss albino mouse assessed as reduction in jump latency at 1350 pmol, icv after 20 mins by hot plate test; assay type: functional, organism-based; settings: in the assay text read “300 ng” for “1350 pmol”; outline: as §2
Mus musculus [14] = test: Decrease in body temperature in Swiss albino mouse at 1 mg/kg, sc; assay type: functional, organism-based; set-up: dose 1 mg/kg; settings: TDE = time-dependent effect; outline: as §3
Mus musculus [15] = test: Antinociceptive effect in Swiss albino mouse assessed as reduction in jump latency at 300 ng, icv after 20 mins by hot plate test; assay type: functional, organism-based; outline: as §2
Mus musculus [16] = test: Decrease in body temperature in icv dosed Swiss albino mouse after 4 hrs; assay type: functional; outline: as §1
Mus musculus [17] = test: Decrease in body temperature in Swiss albino mouse at 3 ug, icv after 4 hrs relative to control; assay type: functional, organism-based; outline: as §1
Mus musculus [18] = test: Analgesic activity in Swiss Albino mouse assessed as inhibition of acetic acid-induced writhing responses at 0.3 mg/kg, iv; assay type: functional, organism-based; set-up: dose 0.3 mg/kg; outline: as §5
Mus musculus [19] = test: Decrease in body temperature in Swiss albino mouse at 10 mg/kg, sc; assay type: functional, organism-based; set-up: dose 10 mg/kg; settings: TDE = time-dependent effect; outline: as §3

Sequence of Neurotensin receptor type 1 (Rattus norvegicus) (P20789 whole entry): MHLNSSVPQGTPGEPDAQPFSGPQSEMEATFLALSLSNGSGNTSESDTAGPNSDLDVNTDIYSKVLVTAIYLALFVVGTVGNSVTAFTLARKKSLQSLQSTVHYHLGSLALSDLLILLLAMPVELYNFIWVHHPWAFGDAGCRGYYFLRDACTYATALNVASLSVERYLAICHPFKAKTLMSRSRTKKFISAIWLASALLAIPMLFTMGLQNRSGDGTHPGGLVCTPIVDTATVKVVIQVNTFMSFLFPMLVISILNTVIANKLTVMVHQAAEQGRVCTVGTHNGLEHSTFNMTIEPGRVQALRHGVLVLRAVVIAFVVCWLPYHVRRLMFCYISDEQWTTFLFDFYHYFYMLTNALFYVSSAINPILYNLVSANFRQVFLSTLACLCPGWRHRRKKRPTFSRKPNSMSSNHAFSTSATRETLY

CCC(C)[C@H](NC(=O)[C@H](Cc1ccc(O)cc1)NC(=O)[C@@H]1CCCN1C(=O)[C@H](CCCNC(=N)N)NC(=O)[C@@H](N)CCCNC(=N)N)C(=O)N[C@@H](CC(C)C)C(=O)O (single isomer, unassigned) was tested, and the Activity [1] was 0.16 nmol.
With CC[C@H](C)[C@@H]1NC(=O)[C@H](Cc2ccc(O)cc2)NC(=O)[C@@H]2CCCN2C(=O)[C@H](CCCCN)NC(=O)[C@H](CCCCN)NC(=O)[C@H](CC(C)C)NC(=O)[C@H]([C@@H](C)CC)NC(=O)[C@H](Cc2ccc(O)cc2)NC(=O)[C@@H]2CCCN2C(=O)[C@H](CCCCN)NC(=O)[C@H](CCCCN)NC(=O)[C@H](CC(C)C)NC1=O (cyclo(ILKKPYILKKPY)) the Activity (Mus musculus [2]) was “Active”, the Activity (Mus musculus [3]) was “Dose-dependent effect” and the Activity (Mus musculus [4]) was “Dose-dependent effect”. For the same molecule, the Activity (Mus musculus [5]) was “tde”, the Activity (Mus musculus [6]) was “Dose-dependent effect” and the Activity (Mus musculus [7]) was “Active”. For the same molecule, the Activity (Mus musculus [8]) was “Dose-dependent effect”, the Activity (Mus musculus [9]) was “Active” and the Activity (Mus musculus [10]) was “Dose-dependent effect”. The Activity (Mus musculus [11]) was “tde”, the Activity (Mus musculus [12]) was “Dose-dependent effect” and the Activity (Mus musculus [13]) was “Active”. The Activity (Mus musculus [14]) was “tde”, the Activity (Mus musculus [15]) was “Active” and the ED35 (Mus musculus [16]) was 300 ng. The Activity (Mus musculus [17]) was “Active”, the Activity (Mus musculus [18]) was “Active” and the Activity (Mus musculus [19]) was “tde”.
